# The list is not random: actives were taken first. Their share in the collection is about 1.9%.
# Rtt109 HAT inh: inhibitors of C. albicans Rtt109/Vps75 HAT, primary screen, biochemical, ThioGlo CoA-SH fluorescence, plate reader; Histone acetyltransferase RTT109 (Candida albicans (strain SC5314 / ATCC MYA-2876)), …; purified Rtt109/Vps75, 4 h; inhibition, % at 34.9 µM; 0.16% of 330,000 active;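 active means inhibition of at least 50% in every replicate; inconclusive means best replicate reaches 50% inhibition but some replicates fall short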
# SR-BI uptake up: activators of SR-BI mediated DiI-HDL uptake, primary screen, ldlA[mSR-BI] CHO cells, DiI fluorescence. 3 h; 100 = double the neutral-control signal. activation, % at 12.5 µM. 0.096% of 320,000 active. AID 504775, 2011;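 active means mean replicate activation of at least 60% and every replicate at or above 60%; inconclusive means mean or all-replicate condition met, but not both; inactive means mean below 60% and not all replicates reaching 60%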;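 further: 0% = median plate neutral-control signal and 100% = twice that signal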
#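 Material – SR-BI-overexpressing, LDLR-lacking CHO cells · Medium – BSA-supplemented, HEPES-buffered Ham's F12, pH 7.4 · Doses – single concentration · Times – compound with DiI-HDL co-incubation, 3 h at 37 °C · Measured by – bottom-read fluorescence, 550/595 nm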
# Glyco luc inh: increase of ERlucT glycosylation luciferase signal, primary screen, N-linked glycosylation inhibitor project, D54 ERlucT cells, luminescence, set 2; D54 ERlucT glycosylation luciferase reporter, 24 h; percent of 100 nM tunicamycin response; reporter increase, % at 12.5 µM; 0.23% of 360,000 active;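 active means mean luciferase reporter signal, scaled so untreated is 0 and the glycosylation-blocking control 100, at or above a set limit in every replicate; inconclusive means mean reaches the limit but not every replicate does; inactive means mean below the limit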;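 further: luciferase carries N-glycosylation sites so blocking glycosylation raises the light; 0% = median of neutral control wells and 100% = median of 100 nM tunicamycin wells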
# Env fusion inh: inhibitors of HIV-1 Env-driven cell-cell fusion, primary screen, HeLa-JRFL effector, CEM21 target cells, luciferase. inhibition, % at 12.3 µM. AID 651610, 2012. 1.1% of 360,000 active;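 active means mean replicate inhibition score of at least 50 and every replicate individually at or above 50; inconclusive means only one of the two criteria met; inactive means mean below 50 and not all replicates reaching 50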;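 further: 0% = plate neutral controls and 100% = maraviroc near 300 nM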
# PglD DTNB: C. jejuni PglD acetyltransferase inhibitors, primary screen, biochemical, DTNB colorimetric, single point; inhibition, % at 12.5 µM; 0.098% of 360,000 active; AID 602405, 2012; purified PglD enzyme, DTNB colorimetric CoA detection; UDP-N-acetylbacillosamine N-acetyltransferase PglD (Campylobacter jejuni); in the data active means inhibition above about 16%, passing the limit was not always enough; inconclusive means no clear call, values can overlap the other calls
# SR-BI HDL uptake: inhibitors of SR-BI mediated HDL lipid uptake, primary screen, ldlA[mSR-BI] cells, fluorescence, single point | Scavenger receptor class B member 1 (Mus musculus), Q61009 | ldlA[mSR-BI] CHO cells, DiI-HDL uptake fluorescence, 3 h | inhibition, % at 12.5 µM | 0.96% of 320,000 active;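 active means mean replicate inhibition of at least 70% and a set share of replicates each scoring 70 or more; inconclusive means meets just one of the two criteria; inactive means fails both criteria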;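 further: 0% = median of neutral control wells and 100% = median of positive control wells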
# Target sequence (Q61009 whole entry, looked up): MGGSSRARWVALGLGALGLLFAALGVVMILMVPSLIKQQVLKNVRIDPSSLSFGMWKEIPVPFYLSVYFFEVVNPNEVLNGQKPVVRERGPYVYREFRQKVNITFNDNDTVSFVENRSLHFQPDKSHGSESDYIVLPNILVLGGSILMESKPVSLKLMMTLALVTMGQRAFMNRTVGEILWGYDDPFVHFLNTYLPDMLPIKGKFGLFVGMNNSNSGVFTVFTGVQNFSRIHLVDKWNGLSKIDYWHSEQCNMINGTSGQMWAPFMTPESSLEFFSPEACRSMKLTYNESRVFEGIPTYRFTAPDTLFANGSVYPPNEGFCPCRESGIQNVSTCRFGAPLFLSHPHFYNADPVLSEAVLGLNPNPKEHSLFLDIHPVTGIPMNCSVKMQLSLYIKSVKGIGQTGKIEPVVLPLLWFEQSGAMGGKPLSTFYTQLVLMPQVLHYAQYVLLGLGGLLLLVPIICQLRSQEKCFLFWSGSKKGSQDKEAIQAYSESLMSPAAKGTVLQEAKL
# * hit, by the source's call; i = inactive; u = inconclusive; x = not tested or not shown; ! = not active in a repeat; [ ] = another dose, or the depositor's remark.
SMILES,Rtt109 HAT inh,SR-BI uptake up,Glyco luc inh,Env fusion inh,PglD DTNB,SR-BI HDL uptake
CC(C)Cc1ccc(C(C)C(N)=NCCc2ccccc2)cc1 (stereo not given),23,10,16,76*,-3,-10
CCN(CC)CCNc1nc2cc(OC)c(OC)cc2c2nc(-c3ccccc3)nn12,u,6,71*,-62,-4,-6
CSc1cccc(NC(=O)C2CCCN(S(=O)(=O)c3cccs3)C2)c1 (stereo not given),-1,x,-1,7,-5,x
CCn1ncc(C2=NOC(C(=O)NCc3ccc(Cl)cc3)C2)c1C (stereo not given),2,-9,36*,-97,-1,9
OCCCNc1ncnc2scc(-c3ccc(Cl)cc3)c12,-3,-18,-12,62*,1,18
O=C(NC(Nc1nc2ccc([N+](=O)[O-])cc2s1)(C(F)(F)F)C(F)(F)F)c1ccccc1Cl,-3,-20,-7,25,x,20
CCOc1cc(C(c2c(C)[nH][nH]c2=O)c2c(C)[nH][nH]c2=O)ccc1OCc1ccc([N+](=O)[O-])cc1,-3,-8,5,-7,5,8
C[C@@H]1CN([C@@H](C)CO)C(=O)c2ccccc2-c2ccccc2CO[C@@H]1CN(C)C(=O)Nc1ccc2c(c1)OCO2,x,x,x,59*[16.7 µM],-3,x
O=C(Nc1ccncc1)Nc1cccc(C(F)(F)F)c1,15,0,-5,-4,-4,0
CCCNc1nc2ccccc2n2c(C)nnc12,14,9,40*,24,-2,-9
O=C(Cn1cc(C(=O)c2cccs2)c2ccccc21)NCc1ccc2c(c1)OCO2,3,-39,0,57*,2,39
COCC(=O)N1C[C@@H](C)[C@H](OC)CN(C)C(=O)c2ccc(NS(C)(=O)=O)cc2OC[C@@H]1C,x,x,x,-8[16.7 µM],4,x
COc1ccc(C#Cc2ccc3c(c2)[C@@H]2[C@@H](CCN2C(=O)c2ccccc2F)[C@H](CO)N3)cc1,x,x,x,x,2,x
C[C@H](CO)N1C[C@H](C)[C@@H](CN(C)Cc2ccc(C(=O)O)cc2)Oc2ccc(NC(=O)C3CC3)cc2CC1=O,x,x,x,12[16.7 µM],12,x
Cc1ccccc1NC1=C/C(=N\S(=O)(=O)c2cccs2)c2ccccc2C1=O,3,-50,-23,121*,2,50
Cc1nc(N2CCC(C)CC2)c2c(C)c(C(=O)Nc3ccc(C(F)(F)F)cc3)sc2n1,15,-75,-6,4,x,75*
COc1ccc(C(=O)Nc2cc(OC)c(NC(=O)c3ccco3)cc2OC)cc1,57*,-69,4,-10,x,69
COc1ccc(C2=Nn3c(nnc3-c3ccncc3)SC2)cc1,17,-17,-7,96*,-5,17
O=C1C2CCCCN2C(=O)N1CCN1CCN(c2ccc([N+](=O)[O-])cc2)CC1 (stereo not given),18,-45,0,x,-5,45
C[C@H](CO)N1C[C@H](C)[C@H](CN(C)Cc2ccccc2)OCCCC[C@H](C)Oc2ccc(NC(=O)Nc3ccc(F)cc3)cc2C1=O,x,x,x,56*[16.7 µM],-1,x
CNC[C@@H]1Oc2ccc(NC(=O)Cc3ccccc3)cc2C(=O)N([C@H](C)CO)C[C@H]1C,x,x,x,19[16.7 µM],1,x
C[C@H](CO)N1C[C@H](C)[C@H](CN(C)C(=O)Nc2ccc3c(c2)OCO3)OCCCC[C@H](C)Oc2ccc(NS(=O)(=O)c3ccccc3)cc2C1=O,x,x,x,-28[16.7 µM],-2,x
COCC(=O)Nc1ccc2c(c1)C(=O)N(C)[C@@H]1CC[C@H](CC(=O)NCC(F)(F)F)O[C@@H]1CO2,x,x,x,x,-5,x
CCn1ncc(C2=NOC(C(=O)Nc3cccnc3)C2)c1C (stereo not given),13,24,0,-10,-1,-24
COc1cc2c[n+](C)c3c4ccccc4ccc3c2cc1OC,-1,-38,34*,36,x,38
SMILES,Rtt109 HAT inh,SR-BI uptake up,Glyco luc inh,Env fusion inh,PglD DTNB,SR-BI HDL uptake
Cn1c2ccccc2c2ccc3c(c21)C(=O)C=CC3=O,-1,-20,u,-43,x,20
O=C(Nc1ccccc1)c1ccccc1NC(=O)c1ccccc1[N+](=O)[O-],50*,-28,0,-6,-3,28
COc1ccc(N2CCc3c(C)nc4c(OC)cccc4c32)cc1,-8,20,35*,-40,x,-20
CCNC(=O)C[C@H]1CC[C@H]2[C@@H](COc3ccc(NC(=O)Nc4cccc(C#N)c4)cc3C(=O)N2C)O1,x,x,x,22[16.7 µM],-2,x
COc1cccc(NC(=O)N2C[C@H](O)COC[C@H]3O[C@@H](CC(=O)NC4CCC4)CC[C@@H]32)c1,x,x,x,x,3,x
O=C(CCN1CCCCC1)NCC[C@H]1CC[C@@H](NC(=O)Cc2cccnc2)[C@@H](CO)O1,x,x,x,11[16.7 µM],2,x
COc1cc(C(=O)OCCc2cc3ccccc3c(=O)o2)cc(OC)c1OC,2,-49,27*,-81,-4,49
O=C(NCC1CC1)[C@@H]1[C@@H](CO)[C@@H]2Cn3c(ccc(-c4ccccc4)c3=O)[C@@H]2N1CC1CC1,x,x,x,x,4,x
Cc1cc(C)c(C)c(S(=O)(=O)N2CCC(C(=O)NNC(=O)c3ccccc3O)CC2)c1C,28,-119,-7,7,-1,119*
Cc1cc(NC(=O)c2sccc2C)n(-c2nc3ccccc3[nH]2)n1,-2,-78,14,13,2,78*
Cc1ccc(NC(=O)Nc2ccc3c(c2)C(=O)N(C)[C@@H]2CC[C@@H](CC(=O)O)O[C@H]2CO3)cc1,x,x,x,16[16.7 µM],3,x
COC(=O)c1cn(C[C@H](Cc2ccccc2)NC(=O)c2ccccc2)nn1,x,x,x,-17[16.7 µM],x,x
Cc1noc(C)c1NC(=O)Nc1ccc2c(c1)CC(=O)N([C@@H](C)CO)C[C@@H](C)[C@H](CN(C)S(=O)(=O)c1ccc(F)cc1)O2,x,x,x,-11[16.7 µM],-3,x
O=C(NCCCn1ccnc1)c1cc(-c2cccs2)on1,9,1,155*,i,-4,-1
O=C(c1nnsc1S(=O)c1ccc(Cl)cc1)N1CCOCC1 (stereo not given),136*,16,-15,-3,2,-16
COc1cccc(Cn2c(NCc3ccco3)nc3c2c(=O)n(C)c(=O)n3C)c1,x,x,x,75*,x,x
Cc1ccc(OCC(=O)Nc2ccc(N3CCCC3)cc2)cc1C,10,-71,1,-23,-2,u
O=C(OCn1ncc(Cl)c(Cl)c1=O)c1ccc(C(F)(F)F)cc1,1,-5,31*,i,6,5

# Screens: PubChem, Broad Institute
